Data set [1] concerns the target DNA polymerase beta (Mus musculus, UniProt Q8K409). The data set can be described thus: Ability to inhibit mouse beta DNA polymerase. In outline: (§1)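 Enzyme in 50% glycerol, 1 mM dithiothreitol, 0.5 M KCl and 50 mM Tris-HCl pH 7.5 was premixed with inhibitor in 100% Me2SO and held on ice 10 min. Cocktail (MnCl2, KCl, NaF, BSA, [3H]dGTP, poly(2'-O-methylcytidylic acid)·d(pG)12-18) was then added. Incubation was 45 min at 37 °C.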

Data set [2] in a line: The logarithm of the reciprocal of the concentration which produces 50% inhibition of mammalian alpha DNA polymerase. In outline:
(§2)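 Mammalian α or β DNA polymerase in 100 µL reaction: enzyme in 50% glycerol, 1 mM DTT, 0.5 M KCl, Tris-HCl pH 7.5; Me2SO compound; cocktail with MnCl2, NaF, [3H]dGTP, poly(2'-O-methylC)·d(pG)12-18 template. Compound added first, then enzyme, then cocktail; 45 min at 37 °C. Product radioactivity, background-corrected against Me2SO controls; 50% concentration from triplicate five-dose curves, 10^-3–10^-7 M, expressed as log(1/C).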

Data set [3] in a line: Partition coefficient (logP). Conditions: octanol/water, logP.
Data set [4] deals with Gag-Pol polyprotein (Woolly monkey sarcoma virus, UniProt P03359). Kind of data set: Ability to inhibit simian sarcoma virus reverse transcriptase. In outline: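 Purified SSV-1 RNA-dependent DNA polymerase from 71 AP1 culture fluids, in 20% glycerol, 1 mM dithiothreitol, 1 mg/mL BSA and 50 mM Tris-HCl pH 7.5, was held 10 min on ice with inhibitor in Me2SO. Mn2+/[3H]dGTP cocktail with poly(2'-O-methylcytidylic acid)·d(pG)12-18 template was added, then 45 min at 37 °C. Background-corrected triplicate dose series; the 50% inhibition concentration was extrapolated.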

Data set [5] has as its target Gag-Pol polyprotein (Woolly monkey sarcoma virus) (UniProt P03359). The data set can be described thus: Inhibition of simian sarcoma virus reverse transcriptase. The procedure, abridged:
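SSV-1 RNA-dependent DNA polymerase purified from tissue culture fluid of 71 AP1 cells. 50 µL reaction containing 20% glycerol, 1 mM DTT, BSA, Tris-HCl pH 7.5, MnCl2, KCl, NaF, [3H]dGTP and poly(2'-O-methylC)·d(pG)12-18. Compound in Me2SO is mixed with enzyme on ice for 10 min before the cocktail is added, then incubated 45 min at 37 °C. Radioactivity in product; 50% inhibitory concentration from triplicate dose–response curves spanning 10^-3 to 10^-7 M.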

The target of data set [6] is DNA polymerase beta (Mus musculus) (UniProt Q8K409). The data set can be described thus: The logarithm of the reciprocal of the concentration which produces 50% inhibition of mammalian beta DNA polymerase. In outline: as §2
A short description of data set [7]: Ability to inhibit mouse alpha DNA polymerase. In outline:
as §1

Chain of Gag-Pol polyprotein (P03359 642-1310 limits assumed): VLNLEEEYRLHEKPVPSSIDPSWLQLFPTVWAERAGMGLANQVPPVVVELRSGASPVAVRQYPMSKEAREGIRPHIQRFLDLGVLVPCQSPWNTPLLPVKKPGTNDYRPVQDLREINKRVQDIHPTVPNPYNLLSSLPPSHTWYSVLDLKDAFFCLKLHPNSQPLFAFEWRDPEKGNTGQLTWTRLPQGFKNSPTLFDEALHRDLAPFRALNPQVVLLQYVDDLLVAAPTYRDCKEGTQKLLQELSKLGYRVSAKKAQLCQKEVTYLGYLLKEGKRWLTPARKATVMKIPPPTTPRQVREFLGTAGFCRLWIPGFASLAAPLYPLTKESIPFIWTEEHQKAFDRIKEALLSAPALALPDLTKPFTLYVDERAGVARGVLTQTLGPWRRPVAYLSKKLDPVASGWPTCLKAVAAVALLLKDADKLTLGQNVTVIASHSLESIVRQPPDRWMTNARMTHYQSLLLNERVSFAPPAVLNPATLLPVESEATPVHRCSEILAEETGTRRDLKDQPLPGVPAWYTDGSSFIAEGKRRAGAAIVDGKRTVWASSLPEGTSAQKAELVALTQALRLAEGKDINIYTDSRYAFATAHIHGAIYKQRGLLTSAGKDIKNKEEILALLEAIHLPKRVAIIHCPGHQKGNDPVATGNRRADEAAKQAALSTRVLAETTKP
Chain of Gag-Pol polyprotein (Woolly monkey sarcoma virus) (P03359 whole entry): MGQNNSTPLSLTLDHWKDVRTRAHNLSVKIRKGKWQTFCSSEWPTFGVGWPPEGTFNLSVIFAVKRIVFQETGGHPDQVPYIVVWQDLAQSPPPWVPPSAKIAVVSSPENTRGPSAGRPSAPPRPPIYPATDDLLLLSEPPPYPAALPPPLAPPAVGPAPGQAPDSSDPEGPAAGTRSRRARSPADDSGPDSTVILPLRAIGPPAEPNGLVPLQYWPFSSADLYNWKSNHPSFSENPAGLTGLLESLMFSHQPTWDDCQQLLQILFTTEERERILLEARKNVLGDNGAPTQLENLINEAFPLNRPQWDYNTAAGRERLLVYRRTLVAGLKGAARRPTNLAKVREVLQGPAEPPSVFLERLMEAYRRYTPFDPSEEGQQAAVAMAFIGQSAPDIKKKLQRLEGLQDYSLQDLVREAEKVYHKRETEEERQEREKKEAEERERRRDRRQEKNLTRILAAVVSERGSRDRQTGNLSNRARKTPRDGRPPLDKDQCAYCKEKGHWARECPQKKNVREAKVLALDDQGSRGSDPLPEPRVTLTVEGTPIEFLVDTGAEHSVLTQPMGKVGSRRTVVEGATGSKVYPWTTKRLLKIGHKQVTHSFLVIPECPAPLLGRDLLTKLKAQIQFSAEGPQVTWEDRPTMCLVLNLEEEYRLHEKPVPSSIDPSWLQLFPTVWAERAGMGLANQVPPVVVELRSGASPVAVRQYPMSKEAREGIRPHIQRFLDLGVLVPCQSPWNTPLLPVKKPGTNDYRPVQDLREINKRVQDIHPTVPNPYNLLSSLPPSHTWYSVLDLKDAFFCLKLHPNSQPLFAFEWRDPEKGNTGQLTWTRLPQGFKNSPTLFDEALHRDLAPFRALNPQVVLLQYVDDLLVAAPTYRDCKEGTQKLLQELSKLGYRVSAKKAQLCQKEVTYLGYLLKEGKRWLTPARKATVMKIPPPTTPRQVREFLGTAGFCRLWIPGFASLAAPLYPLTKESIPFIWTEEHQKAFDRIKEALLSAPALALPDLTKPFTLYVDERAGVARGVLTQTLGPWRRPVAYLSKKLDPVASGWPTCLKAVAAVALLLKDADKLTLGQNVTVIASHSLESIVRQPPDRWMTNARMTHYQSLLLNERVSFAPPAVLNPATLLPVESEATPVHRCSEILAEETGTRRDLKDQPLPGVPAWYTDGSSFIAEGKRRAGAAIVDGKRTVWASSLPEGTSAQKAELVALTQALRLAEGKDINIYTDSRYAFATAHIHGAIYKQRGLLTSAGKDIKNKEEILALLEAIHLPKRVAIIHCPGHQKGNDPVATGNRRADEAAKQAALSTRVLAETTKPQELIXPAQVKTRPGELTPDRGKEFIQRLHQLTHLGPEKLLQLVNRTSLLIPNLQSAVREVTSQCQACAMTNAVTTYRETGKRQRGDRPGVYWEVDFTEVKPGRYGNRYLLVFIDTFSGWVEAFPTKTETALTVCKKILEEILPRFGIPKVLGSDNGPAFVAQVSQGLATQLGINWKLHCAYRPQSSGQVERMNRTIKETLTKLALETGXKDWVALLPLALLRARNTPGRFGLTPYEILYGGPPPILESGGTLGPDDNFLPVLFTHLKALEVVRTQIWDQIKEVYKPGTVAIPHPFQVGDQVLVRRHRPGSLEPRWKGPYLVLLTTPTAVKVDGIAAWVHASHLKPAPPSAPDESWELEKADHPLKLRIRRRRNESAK

By logP is commonly meant a log measure of how a compound divides between an organic and an aqueous phase. Turning to `COc1cccc(CN2CCN(/N=C/c3cc4c5c6c(C)c(O)c4c(O)c3NC(=O)/C(C)=C\C=C\C(C)C(O)C(C)C(O)C(C)C(OC(C)=O)C(C)C(OC)/C=C/OC(C)(O6)C5=O)CC2)c1` (configuration not stated), the IC50 in data set [1] is 0.00012 M l-1; in data set [4] (read-out: IC50), 10 µM; in data set [7], 0.00014 M l-1. Further, the Log 1/C turned out to be 3.85 in data set [2], 5 in data set [5] and 3.92 in data set [6]. For the same compound, in data set [3], the logP was determined as 3.34.
Regarding `COC1/C=C/OC2(C)Oc3c(C)c(O)c4c(O)c(ccc4c3C2=O)NC(=O)/C(C)=C\C=C\C(C)C(O)C(C)C(O)C(C)C(OC(C)=O)C1C` (configuration not stated), the IC50 in data set [1] is reported as 0.0011 M l-1; in data set [4] it was 0.00037 M l-1; in data set [7], 0.00076 M l-1. Moreover, the Log 1/C in data set [2] is 3.12; in data set [5], 3.43; in data set [6] it was 2.96. The compound also came in with a logP in data set [3] of 0.78.
For the compound `CCCCCCCCO/N=C/c1cc2c3c4c(C)c(O)c2c(O)c1NC(=O)/C(C)=C\C=C\C(C)C(O)C(C)C(O)C(C)C(OC(C)=O)C(C)C(OC)/C=C/OC(C)(O4)C3=O` (configuration not stated), the IC50 in data set [1] (read-out: IC50) came out at 13 µM; in data set [4] (read-out: IC50), 1 µM; in data set [7], 0.000015 M l-1. For the same compound, the Log 1/C in data set [2] was 4.94; in data set [5] it was 6; in data set [6], 4.89. Moreover, the logP in data set [3] came to 5.2.
Take `COC1/C=C/OC2(C)Oc3c(C)c(O)c4c(O)c(c(/C=N/N5CCCCCCCCCC5)cc4c3C2=O)NC(=O)/C(C)=C\C=C\C(C)C(O)C(C)C(O)C(C)C(OC(C)=O)C1C` (configuration not stated): the results for the IC50 in data set [1] (read-out: IC50), in data set [4] (read-out: IC50) and in data set [7] were 22 µM, 6.6 µM and 0.000031 M l-1, respectively. For the same compound, the Log 1/C in data set [2] came to 4.51; in data set [5], 5.18; in data set [6] it was 4.65. Also, the logP in data set [3] is 4.05.
`COC1/C=C/OC2(C)Oc3c(C)c(O)c4c(O)c(c(/C=N/OCCCc5ccccc5)cc4c3C2=O)NC(=O)/C(C)=C\C=C\C(C)C(O)C(C)C(O)C(C)C(OC(C)=O)C1C` (configuration not stated): the IC50 came to 6.6 µM in data set [1] (read-out: IC50), 5.6 µM in data set [4] (read-out: IC50) and 0.000034 M l-1 in data set [7]. Moreover, the Log 1/C in data set [2] is 4.46; in data set [5], 5.25; in data set [6] it was 5.18. The compound also showed a logP in data set [3] of 4.83.
Regarding `CCCCCN(CCCCC)/N=C/c1cc2c3c4c(C)c(O)c2c(O)c1NC(=O)/C(C)=C\C=C\C(C)C(O)C(C)C(O)C(C)C(OC(C)=O)C(C)C(OC)/C=C/OC(C)(O4)C3=O` (configuration not stated), the IC50 in data set [1] (read-out: IC50) is 48 µM; in data set [4] (read-out: IC50) it was 4.4 µM; in data set [7], 0.000043 M l-1. For the same compound, the values for the Log 1/C in data set [2], in data set [5] and in data set [6] were 4.36, 5.36 and 4.32, respectively. In data set [3], this compound returned a logP of 3.47.
Take `COC1/C=C/OC2(C)Oc3c(C)c(O)c4c(O)c(c(/C=N/N5C(C)CN(Cc6ccc(C#N)cc6)CC5C)cc4c3C2=O)NC(=O)/C(C)=C\C=C\C(C)C(O)C(C)C(O)C(C)C(OC(C)=O)C1C` (configuration not stated): the IC50 in data set [1] (read-out: IC50) came to 22 µM; in data set [4] (read-out: IC50), 16 µM; in data set [7] it was 0.000047 M l-1. Besides, the Log 1/C came to 4.33 in data set [2], 4.8 in data set [5] and 4.66 in data set [6]. In data set [3], this compound had a lipophilicity (logP) of 3.71.
With `COC1/C=C/OC2(C)Oc3c(C)c(O)c4c(O)c(c(/C=N/N5C(C)CN(Cc6ccccc6)CC5C)cc4c3C2=O)NC(=O)/C(C)=C\C=C\C(C)C(O)C(C)C(O)C(C)C(OC(C)=O)C1C` (configuration not stated), the IC50 in data set [1] (read-out: IC50) came to 21 µM; in data set [4] (read-out: IC50), 12.5 µM; in data set [7], 0.000038 M l-1. In addition, the figures for the Log 1/C in data set [2], in data set [5] and in data set [6] were 4.42, 4.9 and 4.68, respectively. Moreover, the logP in data set [3] was determined as 4.28.
On to `COC1/C=C/OC2(C)Oc3c(C)c(O)c4c(O)c(c(/C=N/OC(c5ccccc5)c5ccccc5)cc4c3C2=O)NC(=O)/C(C)=C\C=C\C(C)C(O)C(C)C(O)C(C)C(OC(C)=O)C1C` (configuration not stated), for which the IC50 in data set [1] (read-out: IC50) is 10 µM; in data set [4] (read-out: IC50), 2.5 µM; in data set [7] it was 0.000024 M l-1. Also, the Log 1/C in data set [2] came to 4.62; in data set [5] it was 5.6; in data set [6], 5. Also, the logP in data set [3] was determined as 4.96.
Consider `CCCN(CCC)/N=C/c1cc2c3c4c(C)c(O)c2c(O)c1NC(=O)/C(C)=C\C=C\C(C)C(O)C(C)C(O)C(C)C(OC(C)=O)C(C)C(OC)/C=C/OC(C)(O4)C3=O` (configuration not stated), for which the IC50 in data set [1] (read-out: IC50) came out at 45 µM; in data set [4] (read-out: IC50), 13.5 µM; in data set [7] it was 0.00006500000000000002 M l-1. Besides, the Log 1/C is 4.19 in data set [2], 4.87 in data set [5] and 4.35 in data set [6]. The logP in data set [3] came out at 3.85.
On to `COC1/C=C/OC2(C)Oc3c(C)c(O)c4c(O)c(c(/C=N/N5CCCC5)cc4c3C2=O)NC(=O)/C(C)=C\C=C\C(C)C(O)C(C)C(O)C(C)C(OC(C)=O)C1C` (configuration not stated), for which the figures for the IC50 in data set [1], in data set [4] (read-out: IC50) and in data set [7] were 0.00024 M l-1, 17 µM and 0.00024 M l-1, respectively. Also, the Log 1/C in data set [2] stood at 3.62; in data set [5] it was 4.77; in data set [6] it was 3.62. In addition, the logP in data set [3] turned out to be 2.75.

(Values after ChEMBL document CHEMBL1121400, “Quantitative structure--activity correlations of rifamycins as inhibitors of viral RNA-directed DNA polymerase and mammalian alpha and beta DNA polymerases” (J Med Chem, 1980).)
